Screening results deposited in PubChem BioAssay by several laboratories.
The list is not random: actives were taken first. Their share in the collection is about 2.3%.
Rtt109 Vps75: blocks Candida albicans Rtt109/Vps75 acetyltransferase activity; Q5AAJ8; hit rate 0.16% among 330,000; purified Rtt109/Vps75, ThioGlo CoA-SH fluorescence, 4 h; AID 540336; inhibition, % at 34.9 µM;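 active = inhibition of at least 50% in every replicate; inconclusive = best replicate reaches 50% inhibition but some replicates fall short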
Target sequence (Q5AAJ8 whole entry, looked up): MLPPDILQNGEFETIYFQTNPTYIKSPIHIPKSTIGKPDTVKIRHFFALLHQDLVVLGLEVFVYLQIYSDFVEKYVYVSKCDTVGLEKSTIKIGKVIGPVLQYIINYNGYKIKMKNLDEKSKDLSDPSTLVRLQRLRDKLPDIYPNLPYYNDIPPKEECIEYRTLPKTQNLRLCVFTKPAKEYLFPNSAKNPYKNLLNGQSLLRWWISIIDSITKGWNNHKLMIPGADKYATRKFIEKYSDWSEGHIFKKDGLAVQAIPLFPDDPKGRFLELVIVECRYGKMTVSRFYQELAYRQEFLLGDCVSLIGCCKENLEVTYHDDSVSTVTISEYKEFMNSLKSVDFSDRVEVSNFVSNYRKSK
Arr AP2 block: human beta-arrestin and AP2 interaction inhibition; FITC-arrestin peptide / GST-AP2 beads, flow cytometry; AP2 beta2 appendage carries R879A mutation; inhibition, % at 10 µM; hit rate 0.31% among 340,000;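 active = inhibition above a set limit, near 3 SD of compounds lacking own fluorescence, cut at about 54% in these data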;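 note: plate controls were DMSO wells for no effect and 5 µM unlabelled arrestin peptide for full effect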
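System: GST-AP2 R879A glutathione beads | Also added: FITC-arrestin peptide, 50 nM | Times: 12 min plus 1 h, RT | Signal: Bead flow cytometry, FITC channel | Buffer or medium: PBS with 0.05% Tween 20 and 0.1% BSA | Read-out basis: Percent drop in bead-associated FITC signal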
N-glyco inh: N-linked glycosylation inhibition | D54 ERlucT glycosylation luciferase reporter, 24 h; percent of 100 nM tunicamycin response | reporter increase, % at 12.5 µM | hit rate 0.23% among 360,000 | AID 588692;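 active = mean luciferase reporter signal, scaled so untreated is 0 and the glycosylation-blocking control 100, at or above a set limit in every replicate; inconclusive = mean reaches the limit but not every replicate does; inactive = mean below the limit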;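 note: luciferase carries N-glycosylation sites so blocking glycosylation raises the light; 0% = median of neutral control wells and 100% = median of 100 nM tunicamycin wells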
PfHsp90 yeast 2: growth inhibition of yeast expressing Plasmodium Hsp90; S. cerevisiae expressing PfHsp90, BacTiter-Glo ATP, 48 h; yeast lacking PDR1 and PDR3 efflux regulators; AID 504621; hit rate 0.32% among 310,000; inhibition, % at 9.4 µM;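 active = every replicate shows inhibition above about 80%, whatever the replicate mean, limit read from the data; inconclusive = mean inhibition reaches the set limit but some replicate falls short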;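 note: 0% = DMSO neutral controls and 100% = 20 µM radicicol positive controls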
PAX8 reporter: inhibitors of PAX8 transcriptional activity in RMG-I cells; RMG-I TPO-luciferase reporter, SteadyGlo, 24 h; inhibition, % at 12.6 µM; hit rate 1.2% among 360,000;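 active = mean replicate inhibition at least 60% with every replicate also reaching 60%; inconclusive = only one of the two criteria is met; inactive = mean below 60% and not all replicates reaching 60%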;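 note: luciferase light reporting Pax8 driven TPO promoter activity; plate controls were median of neutral control wells for no effect and mitoxantrone controls for full effect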
HIV Env fusion: inhibitors of HIV Env-mediated cell fusion | HeLa-JRFL Env/CEM21 cell fusion, luciferase | inhibition, % at 12.3 µM | hit rate 1.1% among 360,000;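 active = mean replicate inhibition score of at least 50 and every replicate individually at or above 50; inconclusive = only one of the two criteria met; inactive = mean below 50 and not all replicates reaching 50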;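 note: 0% = plate neutral controls and 100% = maraviroc near 300 nM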
An asterisk follows results filed as active; [ ] = dose if it differs, or a comment.

How did O=S(=O)(c1ccccc1)N1CC2(C1)[C@H](c1ccccc1)[C@H](CO)N2CC1CCCC1 do in these assays?
PAX8 reporter: 47

What do the screens show for `Cc1ccc(NC(=O)c2nc(S(=O)(=O)Cc3ccccc3)ncc2Cl)cc1`?
Rtt109 Vps75: -3; Arr AP2 block: 44; N-glyco inh: -2; PfHsp90 yeast 2: 104*; PAX8 reporter: inconclusive; HIV Env fusion: 1

How did O=C(Nc1ccc(F)cc1)N1CC(=O)N2[C@@H](CO)[C@@H](c3ccc(C#Cc4ccc(F)cc4)cc3)[C@@H]2C1 do in these assays?
PAX8 reporter: 119*

What do the screens show for `O=C1Nc2ccccc2N=C(c2ccc3c(c2)OCO3)C1N(C(=O)c1ccc2ccccc2c1)C1CC1` (centres undefined)?
N-glyco inh: 1; PAX8 reporter: -119; HIV Env fusion: 56*

Results for C[C@@H]1CCCCO[C@H](CN(C)Cc2ccccc2)[C@@H](C)CN([C@H](C)CO)C(=O)c2cc(NC(=O)Nc3ccc(C(F)(F)F)cc3)ccc2O1 ?
PAX8 reporter: 7; HIV Env fusion: 4[16.7 µM]

What do the screens show for `Cc1cc(C)cc(SCc2noc(C(=O)NCc3ccccc3)c2C(=O)NCc2ccccc2)c1`?
Rtt109 Vps75: 2; Arr AP2 block: 44; N-glyco inh: -3; PfHsp90 yeast 2: 6; PAX8 reporter: 12; HIV Env fusion: 64*

How did COc1ccc(NC(=O)Nc2ccc3c(c2)C(=O)N([C@H](C)CO)C[C@H](C)[C@H](CN(C)Cc2ccc(C(F)(F)F)cc2)OCCCC[C@@H](C)O3)cc1 do in these assays?
PAX8 reporter: 50; HIV Env fusion: -108[16.7 µM]

How did COc1ccc(N2C(=O)N3[C@H](c4ccc(Cl)cc4)[C@@H]4C(=O)N(C5CCCCC5)C(=O)[C@@H]4[C@]3(C)C2=O)cc1 do in these assays?
Rtt109 Vps75: 5; Arr AP2 block: 7; N-glyco inh: 0; PfHsp90 yeast 2: -14; PAX8 reporter: 1; HIV Env fusion: 85*

Results for CC(NCCC(Cc1ccccc1)c1ccco1)c1ccccc1 (centres undefined) ?
Rtt109 Vps75: 6; Arr AP2 block: -1; N-glyco inh: 0; PfHsp90 yeast 2: -39; PAX8 reporter: 16; HIV Env fusion: 14

Results for C[C@H]1CN([C@@H](C)CO)C(=O)c2cc(-c3cccc(C(=O)N(C)C)c3)cnc2O[C@@H]1CN(C)S(=O)(=O)c1ccccc1 ?
PAX8 reporter: 8; HIV Env fusion: 10[16.7 µM]

What do the screens show for `C[C@@H]1CN([C@@H](C)CO)C(=O)Cc2cc(NS(=O)(=O)c3cccs3)ccc2O[C@H]1CN(C)S(=O)(=O)c1ccccc1`?
PAX8 reporter: 13; HIV Env fusion: -11[16.7 µM]

Results for COCC(=O)OC1CCn2c1nc1c2C(=O)C(C)=C(NC(C)=O)C1=O (centres undefined) ?
Rtt109 Vps75: 12; Arr AP2 block: 10; N-glyco inh: -2; PfHsp90 yeast 2: 4; PAX8 reporter: 115*; HIV Env fusion: 29

Results for C[C@@H]1CN([C@@H](C)CO)C(=O)c2cccc(NS(=O)(=O)c3ccc(F)cc3)c2O[C@H]1CN(C)Cc1ccc(-c2ccccc2)cc1 ?
PAX8 reporter: 78*; HIV Env fusion: 28[16.7 µM]

Results for COCC#Cc1cnc2c(c1)C(=O)N([C@H](C)CO)C[C@H](C)[C@@H](CN(C)C(=O)Nc1ccccc1F)O2 ?
HIV Env fusion: 28[16.7 µM]

How did Cc1cccc(S(=O)(=O)N2CC[C@@H]3[C@H]2c2cc(C4=CCCCC4)ccc2N[C@@H]3CO)c1 do in these assays?
PAX8 reporter: 91*

How did COc1cc(C(=O)NC2CCCc3ccccc32)cc(OC)c1C (centres undefined) do in these assays?
Rtt109 Vps75: 10; Arr AP2 block: 15; N-glyco inh: -3; PfHsp90 yeast 2: -3; PAX8 reporter: 5; HIV Env fusion: 30

How did O=[N+]([O-])c1cc2c(ccc3occc32)o1 do in these assays?
PAX8 reporter: 107*; HIV Env fusion: 0

How did CC(C)(C)OC(=O)NCCCC[C@H](NC(=O)c1[nH]cnc1C(=O)Nc1ccc(CNC(=O)OC(C)(C)C)cc1)C(=O)OC(C)(C)C do in these assays?
PAX8 reporter: 110*; HIV Env fusion: 72*

What do the screens show for `O=C(N/N=C/c1ccc(Cl)cc1)c1sccc1OCc1ccc(F)cc1`?
Rtt109 Vps75: -16; Arr AP2 block: 19; N-glyco inh: 33*; PfHsp90 yeast 2: 6

What do the screens show for `COc1cccc(-c2nc(NC3CCCC3)c3ccccc3n2)c1O`?
Rtt109 Vps75: -2; Arr AP2 block: 6; N-glyco inh: -3; PfHsp90 yeast 2: 117*; PAX8 reporter: 8; HIV Env fusion: 7

What do the screens show for `CCc1ccc(N(C(=O)c2snc(C(N)=O)c2N)C(C(=O)NC2CCCC2)c2ccco2)cc1` (centres undefined)?
Rtt109 Vps75: 19; Arr AP2 block: 18; N-glyco inh: -1; PfHsp90 yeast 2: 5; PAX8 reporter: -139; HIV Env fusion: 56*

Results for C[C@H](CO)N1C[C@H](C)[C@@H](CN(C)Cc2ccc(C(=O)O)cc2)Oc2ccc(NS(=O)(=O)c3ccccc3)cc2C1=O ?
HIV Env fusion: -1[16.7 µM]

What do the screens show for `CC(=O)N1c2ccc(S(=O)(=O)N3CCCC3C(=O)Nc3cccc(F)c3)cc2CC1C` (centres undefined)?
Rtt109 Vps75: 9; Arr AP2 block: 2; N-glyco inh: 2; PfHsp90 yeast 2: 13; PAX8 reporter: 3; HIV Env fusion: 2

What do the screens show for `O=C(Nc1ccc(NC(=O)c2cccs2)cc1Cl)c1ccco1`?
Rtt109 Vps75: -2; Arr AP2 block: 27; N-glyco inh: 0; PfHsp90 yeast 2: 7; PAX8 reporter: -109; HIV Env fusion: -38

What do the screens show for `COc1cc(C2C3=C(Nc4ncnn42)c2ccccc2CC3)cc(OC)c1OC` (centres undefined)?
Rtt109 Vps75: -4; Arr AP2 block: 8; N-glyco inh: 23; PfHsp90 yeast 2: 2; PAX8 reporter: 95*; HIV Env fusion: 55

What do the screens show for `C=CCn1c(SCc2c(C)noc2C)nc2ccccc2c1=O`?
Rtt109 Vps75: -6; Arr AP2 block: 1; N-glyco inh: inconclusive; PfHsp90 yeast 2: 8; HIV Env fusion: 62*

How did C[C@@H]1CN([C@@H](C)CO)C(=O)Cc2cc(NC(=O)C3CC3)ccc2O[C@@H]1CN(C)Cc1ccc(Oc2ccccc2)cc1 do in these assays?
HIV Env fusion: 9[16.7 µM]

What do the screens show for `COCc1cc(C)nc2sc(C(=O)NN)c(-n3cccc3)c12`?
Rtt109 Vps75: 2; Arr AP2 block: 16; N-glyco inh: 3; PfHsp90 yeast 2: -17; PAX8 reporter: 61*; HIV Env fusion: 5

How did Cc1cc2c3c(c1)C1(C(=O)N3C(C)(C)CC2C)C(C#N)=C(N)OC2=C1C(=O)CC(C)(C)C2 (centres undefined) do in these assays?
Rtt109 Vps75: -14; Arr AP2 block: 3; N-glyco inh: -1; PfHsp90 yeast 2: -4
